Source: PubChem BioAssay
Rows were chosen to be rich in hits. Some 4.1% of all compounds tested hit in one or more screens of this group.
KCNK9 inh: KCNK9 potassium channel inhibitors, primary screen, HEK293 cells, thallium flux | AID 488922, 2010 | actives 1.2% (n = 310,000) | FluxOR thallium flux fluorescence; stronger effect = lower value | B-score at 10 µM;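 active = ratio B-score over 3 SD below the library mean, with starting fluorescence within 5 SD of its mean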;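 also: negative B-score means less thallium flux so channel inhibition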
hERG protect: hERG rescue from dofetilide block, primary screen, cell-based, CHO-hERG, FluxOR thallium flux, dofetilide IC70 | Voltage-gated inwardly rectifying potassium channel KCNH2 (Homo sapiens), Q12809 | actives 0.51% (n = 310,000) | activation (rescue from dofetilide block), less the hit threshold, % at 10 µM | dofetilide IC70 present;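 active = activation above the mean of controls blocked by dofetilide plus 5 SD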;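 also: thallium influx through hERG after potassium depolarization seen as dye fluorescence rise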
KCNQ1 inh: inhibitors of human KCNQ1 channel, primary screen, cell-based, thallium flux, high-throughput | CHO-K1 KCNQ1, FluxOR thallium flux fluorescence; stronger effect = higher value | B-score at 10 µM | AID 2642, 2010 | actives 1.3% (n = 310,000) | Potassium voltage-gated channel subfamily KQT member 1 (Homo sapiens), P51787;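 active = compounds whose thallium flux B-score, printed positive for inhibition, exceeds three library SD while starting fluorescence stays within three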;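 also: channel opened by potassium depolarization with thallium stimulus after 20 min compound exposure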
KCC2 mod: KCC2 cotransporter modulators, thallium flux, primary screen, cell-based, HEK293 KCC2, FluoZin-2 fluorescence, MLSMR; Solute carrier family 12 member 5 (Homo sapiens), Q9H2X9; KCC2 cells, thallium flux FluoZin-2 fluorescence; B-score of Tl+ flux slope (higher = more flux/activation; lower = inhibition) at 10 µM; actives 2.2% (n = 190,000); AID 1456, 2008;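 active = thallium flux slope and its plate-corrected score both differing from the plate sample mean at a set confidence after two filtering rounds, in either direction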;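 also: slope of fluorescence scaled to starting intensity during 10 to 20 s after thallium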
KCNK3 block: human KCNK3 channel inhibitors, primary screen, CHO cells, FluxOR thallium flux, B-score; Potassium channel subfamily K member 3 (Homo sapiens), O14649; FluxOR fluorescence; stronger effect = lower value; B-score at 10 µM; actives 0.84% (n = 340,000); AID 602410, 2012;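 active = B-score under library mean minus 4 SD, starting fluorescence ratio at most library mean plus 5 SD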;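 also: more negative B-score means stronger inhibition of thallium flux through KCNK3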
KCNQ1 act: potentiators or activators of KCNQ1 channel, primary screen, cell-based, thallium flux, high-throughput | CHO-K1 KCNQ1, thallium flux FluxOR fluorescence; stronger effect = higher value | B-score at 10 µM | actives 0.35% (n = 310,000);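 active = fluorescence ratio B-score, a plate-corrected score, at least three library SD, with initial intensity B-score within 5 SD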
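Medium – assay buffer, equal DMSO in all wells · Material – CHO-K1 cell line with stable KCNQ1 potassium channel expression · Signal – kinetic FluxOR thallium fluorescence, 10-s 1-Hz baseline, 110-s post-stimulus read · Compound – single concentration per compound, DMSO matched to controls · Schedule – 37 °C overnight plating, 90-min dark dye load, 20-min compound pretreatment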
KCC2 sec1: KCC2 modulators in sodium-free buffer, confirmation, cell-based, HEK293 KCC2, thallium flux, secondary assay; FluoZin2 fluorescence; stronger effect = higher value; shares compounds with KCC2 mod; AID 1713, 2009; normalised thallium flux (F/F0 slope) at 10 µM; actives 15% (n = 3,700);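 active = thallium flux slope above the same plate's solvent-only control mean plus 3 SD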
KCC2 bumet counter: thallium flux persisting under bumetanide in KCC2 cells, confirmation, counter-screen for KCC2 modulator project, cell-based, HEK293 KCC2, FluoZin2, secondary assay 3; shares compounds with KCC2 mod; HEK293-KCC2 + bumetanide/ouabain; stronger effect = higher value; normalized thallium flux at 10 µM; actives 49% (n = 3,700);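 active = thallium entry rate above the same plate's blocked-transporter control wells by more than 3 SD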;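 also: raw slope of fluorescence over initial fluorescence between 10 and 20 s after thallium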
KCC2 sec2: KCC2 modulators without ouabain present, confirmation, cell-based, HEK293 KCC2, thallium flux, FluoZin2, secondary assay 2 | shares compounds with KCC2 mod | thallium flux FluoZin2 fluorescence; actives lie on both sides; F/F0 rise rate, 10–20 s post-thallium | normalized thallium flux at 10 µM | actives 23% (n = 3,700);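 active = thallium flux slope more than 3 SD above or below the plate's solvent-only control mean, mostly below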;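 also: raw slope with 0.1% DMSO as baseline and bumetanide as block control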
HEK293 Tl flux: thallium flux modulation in parental HEK cells, confirmation, counter-screen for KCC2 modulator project, cell-based, counterscreen 1 | shares compounds with KCC2 mod | HEK293 parental cells, thallium flux FluoZin2, ouabain; baseline-ratio fluorescence slope, 10–20 s after thallium | thallium flux rate (normalised fluorescence) at 10 µM | actives 46% (n = 3,700);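 active = thallium flux rate significantly above the same plate's solvent-only control wells, beyond their mean plus 3 SD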
KCC2 retest ouab: KCC2 inhibitors and activators, ouabain retest, confirmation, HEK-KCC2 cells; shares compounds with KCC2 mod; HEK293-KCC2, thallium flux FluoZin2 fluorescence; bidirectional: low = inhibitor, high = activator; raw Tl+ flux slope (below DMSO = inhibition, above = activation) at 10 µM; actives 48% (n = 3,700); AID 1717, 2009;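 active = thallium flux slope beyond 3 SD from same-plate DMSO control mean in most replicates, usually higher, sometimes lower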;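 also: slope of initial-normalized fluorescence between seconds 10 and 20 after thallium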
HEK counter2: native HEK Tl+ uptake effects, second counter-screen – HEK cells, counterscreen 2, counter-screen for KCC2 modulator project, confirmation; shares compounds with KCC2 mod; HEK293 parental, thallium flux FluoZin-2 fluorescence slope; thallium flux slope at 10 µM; actives 33% (n = 3,700); AID 1718, 2009;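 active = thallium flux slope above the same plate's solvent-control mean plus 3 SD in both duplicate wells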;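 also: run without ouabain in cells lacking the KCC2 cotransporter; slope of fluorescence scaled to its starting value between 10 and 20 s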
An asterisk follows results filed as active; i = inactive; · = no result given.

SMILES	KCNK9 inh	hERG protect	KCNQ1 inh	KCC2 mod	KCNK3 block	KCNQ1 act	KCC2 sec1	KCC2 bumet counter	KCC2 sec2	HEK293 Tl flux	KCC2 retest ouab	HEK counter2
CC/C(=N\NC(=O)c1ccc2c(c1)OCO2)c1ccccc1	i	-9.4	i	·	i	i	·	·	·	·	·	·
Cc1cc(C(=O)NNC(=O)CCCOc2ccccc2)c(C)o1	i	-18.1	i	·	i	i	·	·	·	·	·	·
CCOP(=O)(c1ccc(N(C)C)cc1)C(O)c1ccc(Cl)cc1 (configuration not stated)	i	-10.8	i	-4.95*	i	i	0.00813	0.0055	0.0348	0.00409	0.0199	0.0118
CC(=O)N1CCCC(N2CCN(c3cccc(C(F)(F)F)c3)CC2)C1 (configuration not stated)	i	-4.3	i	·	i	i	·	·	·	·	·	·
CCOc1ccccc1C(=O)NCC(=O)N1CCN(Cc2ccc3c(c2)OCO3)CC1	·	·	·	·	i	·	·	·	·	·	·	·
NC(=S)N=Nc1c(O)[nH]c2c(Br)cc(Br)cc12	i	-2.4	i	25.2*	i	i	0.00754	0.0266*	0.0397*	0.0183*	0.0357*	0.0168*
Cc1ccc(S(=O)(=O)c2c(N)n(NC(=O)c3ccccc3C)c3nc4ccccc4nc23)cc1	i	-16.7	i	-0.829	-8.79*	i	·	·	·	·	·	·
N#Cc1c(Cl)nc(N/N=C/c2ccccc2)c(Cl)c1Cl	i	-14.4	i	0.566	i	i	·	·	·	·	·	·
O=C(Nc1ccc(F)cc1)Nc1ccccc1NS(=O)(=O)c1cccs1	i	-10.9	i	-0.278	i	i	·	·	·	·	·	·
Cc1ccc(-n2ncc3c2CCCC3NC(=O)CCCN2CCCCC2=O)cc1C (configuration not stated)	i	-8.1	i	·	i	i	·	·	·	·	·	·
COc1ccccc1NC(=S)N/N=C/c1cccc(C)c1	i	-3.3	i	5.54*	i	i	0.0114	0.016*	0.0343	0.0121*	0.0259	0.0111
O=C(C[C@@H]1C/C=C/CC[C@@H](Cc2ccc(F)cc2)C(=O)OC[C@H](Cc2ccccc2)NC1=O)N[C@H](CO)Cc1ccccc1	·	·	·	·	i	·	·	·	·	·	·	·
